The text below walks through data of ChEMBL document CHEMBL1125357, “Gonadotropin-releasing hormone antagonists with N omega-triazolylornithine, -lysine, or -p-aminophenylalanine residues at positions 5 and 6” (J Med Chem, 1992).

The nature of series [1]: Retention time of the compound. In kind it is ADME. Summed up: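 Peptide (0.5 mg/mL, 10 μL) was loaded in TEAP pH 7.0/CH3CN (76/24), acidified with H3PO4 where insoluble. Elution used a 30-48% CH3CN gradient over 30 min at 1.5 mL/min. Retention time is reported in minutes.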
For series [2], the target named is T1, Gonadotropin-releasing hormone receptor (Homo sapiens, UniProt P30968).
T1 sequence (P30968 whole entry): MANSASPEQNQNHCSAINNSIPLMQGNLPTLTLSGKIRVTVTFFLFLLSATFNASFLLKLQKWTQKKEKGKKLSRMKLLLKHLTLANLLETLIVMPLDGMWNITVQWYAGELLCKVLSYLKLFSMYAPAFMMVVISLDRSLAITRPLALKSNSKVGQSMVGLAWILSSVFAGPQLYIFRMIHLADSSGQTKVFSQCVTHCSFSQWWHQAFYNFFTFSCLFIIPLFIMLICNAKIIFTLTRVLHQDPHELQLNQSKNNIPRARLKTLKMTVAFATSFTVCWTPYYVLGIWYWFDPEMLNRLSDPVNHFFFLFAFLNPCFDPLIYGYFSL
The series is described as follows: The binding affinity towards Gonadotropin-releasing hormone receptor.

Starred links: 1 amine or outer side, 2 acyl side, 3 side chain; linkers in the order of their positions; H or OH if unused. Non-standard residues stand in square brackets, D forms with d. Residues, ends and D or L forms follow the SMILES beside them. *: point of attachment. Phe(4-NH(5-NH2triazol-3-yl)) = Nc1nc(Nc2ccc(C[C@H](N)C(=O)O)cc2)n[nH]1; dNva(5-oxo-5-(4-MeOPh)) = COc1ccc(C(=O)CC[C@@H](N)C(=O)O)cc1; X1 = Nc1nc(Nc2ccc(C[C@@H](N[*:1])C(=O)[*:2])cc2)n[nH]1; Triazol3yl(1,2,4-5-NH2) = Nc1nc(*)n[nH]1; dPhe(4-Cl) = N[C@H](Cc1ccc(Cl)cc1)C(=O)O; d2Nal = N[C@H](Cc1ccc2ccccc2c1)C(=O)O; Lys(iPr) = CC(C)NCCCC[C@H](N)C(=O)O; d3Pal = N[C@H](Cc1cccnc1)C(=O)O; NMeL = CN[C@@H](CC(C)C)C(=O)O; Nicotinoyl = O=C(c1cccnc1)*; dOrn = NCCC[C@@H](N)C(=O)O; Orn = NCCC[C@H](N)C(=O)O

Consider `CC(=O)N[C@H](Cc1ccc2ccccc2c1)C(=O)N[C@H](Cc1ccc(Cl)cc1)C(=O)N[C@H](Cc1cccnc1)C(=O)N[C@@H](CO)C(=O)N[C@@H](CCCCNc1n[nH]c(N)n1)C(=O)N[C@H](CCCCNc1n[nH]c(N)n1)C(=O)N[C@@H](CC(C)C)C(=O)N[C@@H](CCCCNC(C)C)C(=O)N1CCC[C@H]1C(=O)NCC(N)=O`, for which the RT in series [1] is 5.53 min. The compound also gave a dissociation constant Kd in series [2] of 0.86 nM. The like results for `CC(=O)N[C@H](Cc1ccc2ccccc2c1)C(=O)N[C@H](Cc1ccc(Cl)cc1)C(=O)N[C@H](Cc1cccnc1)C(=O)N[C@@H](CO)C(=O)N[C@@H](CCCNC(=N)N)C(=O)N[C@H](Cc1cccnc1)C(=O)N[C@@H](CC(C)C)C(=O)N[C@@H](CCCNC(=N)N)C(=O)N1CCC[C@H]1C(=O)N[C@H](C)C(N)=O` were, in that order, 14.1 min and 0.24 nM. On to `CC(=O)N[C@H](Cc1ccc2ccccc2c1)C(=O)N[C@H](Cc1ccc(Cl)cc1)C(=O)N[C@H](Cc1cccnc1)C(=O)N[C@@H](CO)C(=O)N[C@@H](CCCCNC(=O)c1cccnc1)C(=O)N[C@H](CCCCNC(=O)c1cccnc1)C(=O)N[C@@H](CC(C)C)C(=O)N[C@@H](CCCCNC(C)C)C(=O)N1CCC[C@H]1C(=O)N[C@H](C)C(N)=O` (Ac-[d2Nal][dPhe(4-Cl)][d3Pal]SK(Nicotinoyl)[dK](Nicotinoyl)L[Lys(iPr)]P[dA]-NH2), for which, in series [1], the RT was 13.6 min. In series [2], this compound came in with a Kd of 0.35 nM.

Turning to `CC(=O)N[C@H](Cc1ccc2ccccc2c1)C(=O)N[C@H](Cc1ccc(Cl)cc1)C(=O)N[C@H](Cc1cccnc1)C(=O)N[C@@H](CO)C(=O)N[C@@H](CCCCNc1n[nH]c(N)n1)C(=O)N[C@H](CCCCNc1n[nH]c(N)n1)C(=O)N[C@@H](CC(C)C)C(=O)N[C@@H](CCCCNC(C)C)C(=O)N1CCC[C@H]1C(=O)N[C@H](C)C(N)=O` (Ac-[d2Nal][dPhe(4-Cl)][d3Pal]SK(Triazol3yl(1,2,4-5-NH2))[dK](Triazol3yl(1,2,4-5-NH2))L[Lys(iPr)]P[dA]-NH2), the RT in series [1] came out at 7.08 min. In series [2], this compound had a Kd of 0.48 nM. On the same counts, the results for `COc1ccc(C(=O)CC[C@@H](NC(=O)[C@H](CCCN=C(N)N)NC(=O)[C@H](CO)NC(=O)[C@@H](Cc2cccnc2)NC(=O)[C@@H](Cc2ccc(Cl)cc2)NC(=O)[C@@H](Cc2ccc3ccccc3c2)NC(C)=O)C(=O)N[C@@H](CC(C)C)C(=O)N[C@@H](CCCN=C(N)N)C(=O)N2CCC[C@H]2C(=O)N[C@H](C)C(N)=O)cc1` (Ac-[d2Nal][dPhe(4-Cl)][d3Pal]SR[dNva(5-oxo-5-(4-MeOPh))]LRP[dA]-NH2) are 22.8 min and 0.67 nM. The like results for `CC(=O)N[C@H](Cc1ccc2ccccc2c1)C(=O)N[C@H](Cc1ccc(Cl)cc1)C(=O)N[C@H](Cc1cccnc1)C(=O)N[C@@H](CO)C(=O)N[C@@H](CCCNc1n[nH]c(N)n1)C(=O)N[C@H](CCCNc1n[nH]c(N)n1)C(=O)N[C@@H](CC(C)C)C(=O)N[C@@H](CCCCNC(C)C)C(=O)N1CCC[C@H]1C(=O)N[C@H](C)C(N)=O` (Ac-[d2Nal][dPhe(4-Cl)][d3Pal]S[Orn](Triazol3yl(1,2,4-5-NH2))[dOrn](Triazol3yl(1,2,4-5-NH2))L[Lys(iPr)]P[dA]-NH2) were, in that order, 6.2 min and 0.21 nM.

On to `CC(=O)N[C@H](Cc1ccc2ccccc2c1)C(=O)N[C@H](Cc1ccc(Cl)cc1)C(=O)N[C@H](Cc1cccnc1)C(=O)N[C@@H](CO)C(=O)N[C@@H](Cc1ccc(Nc2n[nH]c(N)n2)cc1)C(=O)N[C@H](Cc1ccc(Nc2n[nH]c(N)n2)cc1)C(=O)N(C)[C@@H](CC(C)C)C(=O)N[C@@H](CCCCNC(C)C)C(=O)N1CCC[C@H]1C(=O)N[C@H](C)C(N)=O` (Ac-[d2Nal][dPhe(4-Cl)][d3Pal]S[Phe(4-NH(5-NH2triazol-3-yl))][X1][NMeL][Lys(iPr)]P[dA]-NH2), for which the RT in series [1] stood at 10.6 min.

Usually Kd stands for the equilibrium constant for the complex coming apart.
